Bioassay records from PubChem BioAssay.
This is a sample that favours compounds with a hit; in the whole collection about 4.1% have one here.
Apaf1 inhib – blocks human Apaf-1 apoptosome activity | inhibition, % at 20 µM | AID 489030 | reconstituted apoptosome caspase-3 activity, DEVD-Rh110 fluorescence | 330,000 tested, 0.71% active; active means inhibition of at least 40% at 20 µM
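Assay system – apoptosome proteins · Medium – Hepes buffer, pH 7.5 · Also added – cytochrome c with DEVD-Rh110 · Timing – 30 min compound preincubation, 50 min activation, room temperature · Detection – Rh110 fluorescence, excitation 480 nm, emission 540 nm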
Mdm2 MdmX PPI – human Mdm2/MdmX binding inhibition. 330,000 tested, 3% active. SaOS-2 split-luciferase Mdm2/MdmX complementation, luminescence. O15151+Q00987. inhibition, % at 8 µM. AID 485346;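 active means inhibition of at least 50% at 8 µM in the primary screen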
UPR XBP1 act – adaptive UPR (XBP1) activation | activation, % at 20 µM | 330,000 tested, 0.33% active | CHO-XBP1 luciferase reporter, IRE1-XBP1 UPR activation, luminescence; percent of tunicamycin response, DMSO as zero;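 active means versus positive control, 20 µM dose yields 30% or more activation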
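Material: CHO cell line with stable XBP1 luciferase reporter; buffer or medium: F12 medium containing 10% fetal bovine serum; compound: single point, 20 µM final compound, 1% DMSO; incubation: 6 h treatment, 37 °C; measured by: glow luminescence from Steady-Glo reagent; evaluation: activation, % of tunicamycin; control set: tunicamycin high, DMSO low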
UBC13 inh – blocks human UBC13 polyubiquitin chain formation; P61088; AID 485273; TR-FRET; 330,000 tested, 0.47% active; inhibition, % at 20 µM; in the data active means inhibition above about 45%, passing the limit was not always enough
UPR CHOP act – apoptotic UPR (CHOP) activation; CHO-CHOP luciferase reporter, luminescence; percent of tunicamycin response over DMSO baseline; activation, % at 10 µM; 330,000 tested, 0.34% active; AID 449763;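 active means at 10 µM dose, activation of 40% or more, normalized to positive control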
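Dosing – one dose, 10 µM in 0.5% DMSO · System – CHO-CHOP cells, stable luciferase reporter of PERK-eIF2a-CHOP signalling · Input – 500 cells/well · Control set – tunicamycin 10 µg/mL final as positive, DMSO-only wells as negative · Timing – 6 h compound treatment, 37 °C · Measure – % activation vs tunicamycin · Technique – luminescence read with Steady-Glo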
Apaf-1 inh conf – Apaf-1 inhibition, single-dose confirmed. shares compounds with Apaf1 inhib. AID 504614. reconstituted apoptosome, caspase-3 DEVD-Rh110 fluorescence. inhibition, % at 20 µM. 1,800 tested, 25% active;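 active means mean inhibition of at least 40% at 20 µM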
Rh110 interf inh – counter-screen for Apaf-1 inhibitors: fluorescence interference. Rh110 fluorescence interference, quenched caspase reaction. 1,800 tested, under 10 active. shares compounds with Apaf1 inhib. activation (fluorescence interference), % at 20 µM;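 active means signal rise of 40% or more at 20 µM, treated as a fluorescence artifact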
Apaf1 inh interf – counter-screen for Apaf-1 inhibitors: fluorescence interference, dose response. 460 tested, under 10 active. fluorescence interference counterscreen, Apaf-1 assay format. AID 588538. shares compounds with Apaf1 inhib. IC50, µM; call rule not given here
Large screens that a line does not name were inactive (follow-up assays come after a bar, where shown).

Cc1ccc(C(C[N+](=O)[O-])c2c(C)[nH]n(-c3ccccc3)c2=O)cc1 (stereo unspecified)	Apaf1 inhib 93 | Apaf-1 inh conf 44 | Rh110 interf inh inactive | Apaf1 inh interf inactive
C[C@H](NC(=O)c1nc[nH]c1C(=O)N[C@@H](Cc1ccccc1)C(=O)OC(C)(C)C)C(=O)OC(C)(C)C	none
CCCOc1ccccc1OCC(=O)Nc1cc(Cl)ccc1-n1cncn1	none
COc1ccc(CC(=O)N(Cc2ccccc2)c2ccc(C)cc2)cc1S(=O)(=O)N1CCOCC1	Apaf1 inhib 43 | Apaf-1 inh conf 43 | Rh110 interf inh inactive | Apaf1 inh interf inactive
CCN(CC(=O)Nc1cc(S(=O)(=O)N2CCCCC2)ccc1Cl)Cc1ccccc1	none
Cc1cc(OC(=O)c2ccccc2)n(CCC#N)n1	Apaf1 inhib 43 | Apaf-1 inh conf inactive | Rh110 interf inh inactive
O=S(=O)(Nc1ccccc1O)c1ccc(Cl)nc1	none
Cc1ccc(S(=O)(=O)N2CCOCC2)cc1C(=O)OCC(=O)c1c(N)n(C)c(=O)n(C)c1=O	none
N#CC1=C(N)Oc2n[nH]c(-c3cccs3)c2C1c1ccsc1 (stereo unspecified)	Apaf1 inhib 83 | Apaf-1 inh conf inactive | Rh110 interf inh inactive
COc1cccc2oc3ccc(C#Cc4ccccn4)cc3c(=O)c12	none
Cc1ccc(NC2=C(N3CCCCC3)C(=O)c3ccccc3C2=O)cc1	Apaf1 inhib 81 | Apaf-1 inh conf 95 | Rh110 interf inh inactive | Apaf1 inh interf inactive
COc1cccc(NCc2cc(=O)oc3cc(C)c(C(C)C)cc23)c1	none
COc1ccccc1C1/C(=C(\O)c2ccc3c(c2)OCCO3)C(=O)C(=O)N1CCCn1ccnc1 (stereo unspecified)	Apaf1 inhib 45 | Apaf-1 inh conf inactive | Rh110 interf inh inactive
CCCN(C(=O)c1ccco1)c1nnc(-c2ccccc2C)s1	none
COc1ccc(-c2cn[nH]c2-c2ccc(OCc3ccc(F)cc3)cc2O)cc1OC	none
CCC(=O)N(C1=C(NC)C(=O)c2ccccc2C1=O)C(C)C	Apaf1 inhib 69 | Apaf-1 inh conf 49 | Rh110 interf inh inactive | Apaf1 inh interf inactive
Cc1cccc(C(=O)NNC(=O)C2CC2)c1	none
O=[N+]([O-])c1ccc(O)c(C=Nc2cccc3ncccc23)c1	Apaf1 inhib 91 | Apaf-1 inh conf inactive | Rh110 interf inh inactive
Cc1cc(C)c2nc(N(CCN(C)C)C(=O)c3ccc(S(=O)(=O)N(C)CC4CCCO4)cc3)sc2c1 (stereo unspecified)	Apaf1 inhib 49 | Apaf-1 inh conf inactive | Rh110 interf inh inactive
CCN(CC)c1ccc(NC(=O)c2cccc(C)c2)cc1S(=O)(=O)Nc1ccccc1OC	none
CCC(=O)OCC(=O)N=c1sccn1Cc1ccccc1Cl	none
Cn1c(SCC(=O)n2c3c(c4ccccc42)CCCC3)nnc1-c1ccccc1	Apaf1 inhib 43 | Apaf-1 inh conf inactive | Rh110 interf inh inactive
N/C(=N\OC(=O)c1ccc(Cl)cc1Cl)c1cccnc1	Apaf1 inhib 76 | Apaf-1 inh conf inactive | Rh110 interf inh inactive
CC(=O)c1ccc2c(c1)C1C=CCC1C(c1ccncc1)N2 (stereo unspecified)	Apaf1 inhib 60 | Apaf-1 inh conf inactive | Rh110 interf inh inactive
COc1ccc(S(=O)(=O)N(C)C)cc1NC(=O)CCCSc1ccccc1	none
COc1ccc(N2C(=O)N3[C@H](c4ccc(Br)cc4)[C@@H]4C(=O)N(C(C)(C)C)C(=O)[C@@H]4[C@]3(Cc3ccccc3)C2=O)cc1	none
O=C(C[C@H]1C[C@H](C(=O)N2CCCCC2)[C@@]2(CCc3ccccc3)c3[nH]c4ccc(Cl)cc4c3CCN2C1=O)NCCCn1ccnc1	Apaf1 inhib 61 (no result: UBC13 inh) | Apaf-1 inh conf inactive | Rh110 interf inh inactive
FC(F)(F)c1cccc(Nc2nc(N3CCOCC3)nc(N3CCOCC3)n2)c1	none
COc1ccc(C2/C(=C(\O)c3ccc4c(c3)OCCO4)C(=O)C(=O)N2CCCn2ccnc2)cc1 (stereo unspecified)	none
Cc1ccc2sc(NC(=O)CSc3nc(C)cc(C)c3C#N)nc2c1	none
N#CC1=C2SCN(Cc3ccccc3)CN2C(=O)CC1c1cccs1 (stereo unspecified)	Apaf1 inhib 78 | Apaf-1 inh conf inactive | Rh110 interf inh inactive
O=C(CCN1C(=O)c2cccc([N+](=O)[O-])c2C1=O)NC1CCCCCC1	none
CCOc1ccc(NC(=O)CN(C)C(=O)c2c(-c3c(F)cccc3Cl)noc2C)cc1OCC	none
C/C=C(\C)C(=O)NCCN1C2=NC[C@H](Cc3ccccc3)N2C[C@H]1Cc1ccc(O)cc1	none
CCc1ccccc1NC(=S)N(CCN1CCCCC1)Cc1ccco1	none
CC(C)(C)NC(=O)C[C@H]1C[C@H](C(=O)N2CCOCC2)[C@@]2(CCC3CCCC3)c3[nH]c4ccc(Cl)cc4c3CCN2C1=O	Apaf1 inhib 44 (no result: UBC13 inh) | Apaf-1 inh conf inactive | Rh110 interf inh inactive
CCCC1=NN(c2ccc([N+](=O)[O-])cc2)C(=O)/C1=C\N(C)C	none
CC(C)(O)C#Cc1ccc(CN2CCCC(CO)(Cc3cccc(Cl)c3)C2)cc1 (stereo unspecified)	none
CCCCc1ccc(Nc2nc(CCC)cc(=O)[nH]2)cc1	Apaf1 inhib 40 | Apaf-1 inh conf inactive | Rh110 interf inh inactive
